Measured values reported in ChEMBL document CHEMBL2146441, “2,6-Disubstituted imidazo[2,1-b][1,3,4]thiadiazoles: search for anticancer agents” (2012).

Columns and labels:
Type in all cases: functional
[1] = test system: M14; assay: Cytotoxicity against human M14 cells assessed as cell growth at 10^-5 M after 48 hrs by SRB assay; settings: M14, 48 h, read-out: Activity
[2] = test system: RXF 393; assay: Cytotoxicity against human RXF393 cells assessed as cell growth at 10^-5 M after 48 hrs by SRB assay; settings: RXF 393, 48 h, read-out: Activity
[3] = test system: MCF7; assay: Cytotoxicity against human MCF7 cells assessed as cell growth at 10^-5 M after 48 hrs by SRB assay; settings: MCF7, 48 h, read-out: Activity
[4] = test system: SNB-19; assay: Growth inhibition of human SNB19 cells after 48 hrs by SRB assay; settings: SNB-19, 48 h; for CC50: read-out: LC50 (the source's name)
How it was run: (§1)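 Adherent NCI-60 lines grown in RPMI 1640 with 5% FBS, seeded at 5000–40,000 cells/well, and preincubated 24 h at 37 °C, 5% CO2. Compound, stocked in DMSO, given either once at 10^-5 M or at five 10-fold dilutions for 48 h. Cells fixed with cold TCA (final 10%), stained with 0.4% SRB, and read at 515 nm. GI50 taken as 50% reduction in net protein increase versus time-zero and control plates.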

[5] = test system: SNB-75; assay: Growth inhibition of human SNB75 cells after 48 hrs by SRB assay; settings: SNB-75, 48 h; how it was run: as §1
[6] = test system: T47D; assay: Cytotoxicity against human T47D cells assessed as cell growth at 10^-5 M after 48 hrs by SRB assay; settings: read-out: Activity
[7] = test system: EKVX; assay: Cytotoxicity against human EKVX cells assessed as cell growth at 10^-7 M after 48 hrs by SRB assay; settings: read-out: Activity
How it was run: (§2)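 NCI-60 screen: lines kept in RPMI 1640 with 5% FBS, seeded at 5000–40,000 cells/well by doubling time, preincubated 24 h at 37 °C in 5% CO2. Time-zero plates TCA-fixed at drug addition. DMSO stocks diluted in medium, 48 h exposure. Fixation in cold TCA (final 10% adherent, 16% suspension), 0.4% SRB stain, solubilised in 10 mM Tris base, A515. Percent growth computed against control and time-zero.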

[8] = test system: SNB-75; assay: Cytotoxicity against human SNB75 cells assessed as cell growth at 10^-7 M after 48 hrs by SRB assay; settings: SNB-75, 48 h, read-out: Activity
[9] = test system: M14; assay: Cytotoxicity against human M14 cells assessed as cell growth at 10^-7 M after 48 hrs by SRB assay; settings: M14, 48 h, read-out: Activity
[10] = test system: SK-MEL-28; assay: Cytotoxicity against human SK-MEL-28 cells assessed as cell growth at 10^-7 M after 48 hrs by SRB assay; settings: SK-MEL-28, 48 h, read-out: Activity
[11] = test system: UACC-62; assay: Cytotoxicity against human UACC62 cells assessed as cell growth at 10^-7 M after 48 hrs by SRB assay; settings: UACC-62, 48 h, read-out: Activity
[12] = Cytotoxicity against human RPMI8266 cells assessed as cell growth at 10^-4 M after 48 hrs by SRB assay; settings: RPMI8266, 48 h, read-out: Activity
[13] = test system: MDA-MB-435; assay: Cytotoxicity against human MDA-MB-435 cells assessed as cell growth at 10^-4 M after 48 hrs by SRB assay; settings: MDA-MB-435, 48 h, read-out: Activity
[14] = test system: OVCAR-3; assay: Cytotoxicity against human OVCAR3 cells assessed as cell growth at 10^-4 M after 48 hrs by SRB assay; settings: OVCAR-3, 48 h, read-out: Activity
[15] = test system: OVCAR-4; assay: Cytotoxicity against human OVCAR4 cells assessed as cell growth at 10^-4 M after 48 hrs by SRB assay; settings: OVCAR-4, 48 h, read-out: Activity
[16] = test system: OVCAR-5; assay: Cytotoxicity against human OVCAR5 cells assessed as cell growth at 10^-4 M after 48 hrs by SRB assay; settings: OVCAR-5, 48 h, read-out: Activity
[17] = test system: SN12C; assay: Cytotoxicity against human SN12C cells assessed as cell growth at 10^-7 M after 48 hrs by SRB assay; settings: read-out: Activity
[18] = test system: LOX IMVI; assay: Cytotoxicity against human LOXIMVI cells assessed as cell growth at 10^-8 M after 48 hrs by SRB assay; settings: read-out: Activity
[19] = test system: UACC-62; assay: Cytotoxicity against human UACC62 cells assessed as cell growth at 10^-8 M after 48 hrs by SRB assay; settings: UACC-62, 48 h, read-out: Activity
[20] = test system: OVCAR-3; assay: Cytotoxicity against human OVCAR3 cells assessed as cell growth at 10^-8 M after 48 hrs by SRB assay; settings: OVCAR-3, 48 h, read-out: Activity
[21] = Cytotoxicity against human NCI-ADR-RES cells assessed as cell growth at 10^-8 M after 48 hrs by SRB assay; settings: read-out: Activity
[22] = test system: PC-3; assay: Cytotoxicity against human PC3 cells assessed as cell growth at 10^-8 M after 48 hrs by SRB assay; settings: PC-3, 48 h, read-out: Activity
[23] = test system: NCI-H226; assay: Cytotoxicity against human NCI-H226 cells assessed as cell growth at 10^-6 M after 48 hrs by SRB assay; settings: NCI-H226, 48 h, read-out: Activity
[24] = test system: SF-539; assay: Cytotoxicity against human SF539 cells assessed as cell growth at 10^-6 M after 48 hrs by SRB assay; settings: SF-539, 48 h, read-out: Activity
[25] = test system: UO-31; assay: Cytotoxicity against human UO31 cells assessed as cell growth at 10^-6 M after 48 hrs by SRB assay; settings: UO-31, 48 h, read-out: Activity
[26] = test system: OVCAR-3; assay: Growth inhibition of human OVCAR3 cells after 48 hrs by SRB assay; settings: OVCAR-3, 48 h; how it was run: as §1
[27] = test system: HL-60; assay: Growth inhibition of human HL60 cells after 48 hrs by SRB assay; settings: HL-60, 48 h
How it was run: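 Leukemia suspension lines grown in RPMI 1640 with 5% FBS, seeded at 5000–40,000 cells/well, and preincubated 24 h at 37 °C, 5% CO2. Compound, stocked in DMSO, given either once at 10^-5 M or at five 10-fold dilutions for 48 h. Settled cells fixed with 80% TCA (final 16%), stained with SRB, and read at 515 nm. GI50 calculated against time-zero and control growth.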

[28] = test system: A549; assay: Growth inhibition of human A549 cells after 48 hrs by SRB assay; settings: A549, 48 h; for CC50: read-out: LC50 (the source's name)
How it was run: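 Same 48 h NCI-60 five-dose SRB protocol. Adherent lines were fixed with cold TCA at 10% final; suspension lines such as CCRF-CEM were fixed with 16% final TCA. Stain was 0.4% SRB in 1% acetic acid for 10 min, solubilized in 10 mM Tris base and read at 515 nm. GI50 came from log concentration–growth curves, solving [(Ti−Tz)/(C−Tz)]×100 = 50.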

[29] = test system: BT-549; assay: Cytotoxicity against human BT549 cells assessed as cell growth at 10^-6 M after 48 hrs by SRB assay; settings: BT-549, 48 h, read-out: Activity; how it was run: as §2

| SMILES | growth at 10 µM [1] | growth at 10 µM [2] | growth at 10 µM [3] | GI50 [4] | TGI [4] | CC50 [4] | GI50 [5] | TGI [5] | growth at 10 µM [6] | growth at 0.1 µM [7] | growth at 0.1 µM [8] | growth at 0.1 µM [9] | growth at 0.1 µM [10] | growth at 0.1 µM [11] | growth at 100 µM [12] | growth at 100 µM [13] | growth at 100 µM [14] | growth at 100 µM [15] | growth at 100 µM [16] | growth at 0.1 µM [17] | other results |
| --- | --- | --- | --- | --- | --- | --- | --- | --- | --- | --- | --- | --- | --- | --- | --- | --- | --- | --- | --- | --- | --- |
| COc1ccc(-c2nn3cc(-c4ccc(O)cc4O)nc3s2)cc1 | 17% | -83% | 3% | 3.57 µM | > 100 µM | > 100 µM | 0.331 µM | 2.17 µM | -29% | 92% | 68% | 96% | 92% | 95% | 3% | -38% | -14% | -22% | 2% | 93% | growth at 0.01 µM [18]: 101%; growth at 0.01 µM [19]: 98%; growth at 0.01 µM [20]: 102%; growth at 0.01 µM [21]: 101%; growth at 0.01 µM [22]: 96%; growth at 1 µM [23]: 61%; growth at 1 µM [24]: 97%; growth at 1 µM [25]: 68%; GI50 [26]: 2.54 µM; LC50 (concentration causing 50% net cell kill) [26]: > 100 µM; TGI [26]: 8.48 µM; GI50 [27]: 3.86 µM; LC50 [27]: > 100 µM; TGI [27]: 37.4 µM; GI50 [28]: 2.69 µM; TGI [28]: > 100 µM; CC50 [28]: > 100 µM; growth at 1 µM [29]: 73% |
| COc1ccc(-c2nn3cc(-c4cccc(N)c4)nc3s2)cc1 | 34% | -31% | 21% | 12.4 µM | > 100 µM | > 100 µM | 1.07 µM | 4.87 µM | 7% | 72% | 74% | 101% | 95% | 90% | -8% | -53% | -74% | -34% | -23% | 91% | CC50 ([5]; read-out: LC50 (the source's name)): > 100 µM; growth at 0.01 µM [18]: 94%; growth at 0.01 µM [19]: 93%; growth at 0.01 µM [20]: 102%; growth at 0.01 µM [21]: 100%; growth at 0.01 µM [22]: 91%; growth at 1 µM [23]: 58%; growth at 1 µM [24]: 91%; growth at 1 µM [25]: 60%; GI50 [26]: 3.4 µM; LC50 (concentration causing 50% net cell kill) [26]: 55.2 µM; TGI [26]: 15.9 µM; GI50 [27]: 1.77 µM; LC50 [27]: > 100 µM; TGI [27]: 37.7 µM; GI50 [28]: 5.84 µM; TGI [28]: 27.5 µM; CC50 [28]: > 100 µM; growth at 1 µM [29]: 87% |
